Measurements taken from ChEMBL document CHEMBL3734701, “Synthesis and antibacterial activity of 4″-O-(trans-β-arylacrylamido)carbamoyl azithromycin analogs” (2015).
Converted amounts (≈) assume the structure as drawn.

Columns and labels:
Assay type in all cases: functional
[1] = tested on: Streptococcus pneumoniae; experiment: Antibacterial activity against erythromycin-resistant Streptococcus pneumoniae AB11 expressing ermB and mefA genes by broth microdilution method
Summary of the method: (§1)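 MICs measured in vitro by broth microdilution following NCCL recommendations, against a Gram-positive panel of sensitive and resistant strains. Azithromycin and clarithromycin were tested alongside as references.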

[2] = tested on: Staphylococcus aureus; experiment: Antibacterial activity against methicillin-susceptible Staphylococcus aureus ATCC 29213 by broth microdilution method; summary of the method: as §1
[3] = tested on: Streptococcus pyogenes; experiment: Antibacterial activity against clinically isolated erythromycin-susceptible Streptococcus pyogenes S2 by broth microdilution method
Summary of the method: (§2)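 Broth microdilution MIC following the NCCL-recommended method. Panel of sensitive and resistant Gram-positive strains: S. pyogenes S2 (erythromycin-susceptible clinical isolate), S. aureus ATCC25923 and S. pneumoniae ATCC49619 (erythromycin-susceptible). Azithromycin and clarithromycin were run alongside as references.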

[4] = tested on: Streptococcus pneumoniae; experiment: Antibacterial activity against erythromycin-resistant Streptococcus pneumoniae A22072 expressing mefA gene by broth microdilution method; summary of the method: as §1
[5] = tested on: Staphylococcus aureus; experiment: Antibacterial activity against clinically isolated penicillin-resistant Staphylococcus aureus by broth microdilution method
Summary of the method: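 Clinical penicillin-resistant S. aureus isolate, not further characterized, tested in a Gram-positive panel. MIC was measured by broth microdilution following NCCL recommendations, with azithromycin and clarithromycin as references.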

[6] = tested on: Streptococcus pneumoniae; experiment: Antibacterial activity against erythromycin-resistant Streptococcus pneumoniae B1 expressing ermB gene by broth microdilution method; summary of the method: as §1
[7] = tested on: Streptococcus pneumoniae; experiment: Antibacterial activity against erythromycin-susceptible Streptococcus pneumoniae ATCC 49619 by broth microdilution method; summary of the method: as §2
[8] = tested on: Staphylococcus aureus; experiment: Antibacterial activity against erythromycin-susceptible Staphylococcus aureus ATCC 25923 by broth microdilution method; summary of the method: as §2
[9] = tested on: Streptococcus pyogenes; experiment: Antibacterial activity against clinically isolated erythromycin-resistant Streptococcus pyogenes R2 by broth microdilution method; summary of the method: as §1

SMILES | MIC [1] | MIC [2] | MIC [3] | MIC [4] | MIC [5] | MIC [6] | MIC [7] | MIC [8] | MIC [9]
CC[C@H]1OC(=O)[C@@H](C)[C@H](O[C@@H]2C[C@](C)(OC)[C@H](OC(=O)NNC(=O)/C=C/c3ccc([N+](=O)[O-])cc3)[C@@H](C)O2)[C@H](C)[C@H](O[C@H]2O[C@@H](C)C[C@@H](N(C)C)[C@@H]2O)[C@@](C)(O)C[C@H](C)CN(C)[C@@H](C)[C@H](OC(=O)NCc2ccc(OC)cc2)[C@@]1(C)O | 8 µg/mL (≈ 6.98 µM) | 8 µg/mL (≈ 6.98 µM) | 0.25 µg/mL (≈ 0.218 µM) | 0.5 µg/mL (≈ 0.437 µM) | 8 µg/mL (≈ 6.98 µM) | 2 µg/mL (≈ 1.75 µM) | 1 µg/mL (≈ 0.873 µM) | 4 µg/mL (≈ 3.49 µM) | 32 µg/mL (≈ 27.9 µM)
CC[C@H]1OC(=O)[C@@H](C)[C@H](O[C@@H]2C[C@](C)(OC)[C@H](OC(=O)NNC(=O)/C=C/c3ccc(OC)c(OC)c3)[C@@H](C)O2)[C@H](C)[C@H](O[C@H]2O[C@@H](C)C[C@@H](N(C)C)[C@@H]2O)[C@@](C)(O)C[C@H](C)CN(C)[C@@H](C)[C@H](OC(=O)NCc2ccccc2)[C@@]1(C)O | 64 µg/mL (≈ 56.6 µM) | 4 µg/mL (≈ 3.54 µM) | 0.25 µg/mL (≈ 0.221 µM) | 2 µg/mL (≈ 1.77 µM) | 2 µg/mL (≈ 1.77 µM) | 64 µg/mL (≈ 56.6 µM) | 0.06 µg/mL (≈ 0.0531 µM) | 0.5 µg/mL (≈ 0.442 µM) | 64 µg/mL (≈ 56.6 µM)
CC[C@H]1OC(=O)[C@@H](C)[C@H](O[C@H]2C[C@@](C)(OC)[C@@H](OC(=O)NNC(=O)/C=C/c3ccccc3F)[C@H](C)O2)[C@@H](C)[C@H](O[C@H]2O[C@@H](C)C[C@@H](N(C)C)[C@@H]2O)[C@@](C)(O)C[C@H](C)CN(C)[C@@H](C)[C@@H]2OC(=O)O[C@@]12C | 32 µg/mL (≈ 32.6 µM) | 8 µg/mL (≈ 8.15 µM) | 0.25 µg/mL (≈ 0.255 µM) | 2 µg/mL (≈ 2.04 µM) | 16 µg/mL (≈ 16.3 µM) | 16 µg/mL (≈ 16.3 µM) | 8 µg/mL (≈ 8.15 µM) | 4 µg/mL (≈ 4.08 µM) | 64 µg/mL (≈ 65.2 µM)
CC[C@@H]1OC(=O)[C@H](C)[C@@H](O[C@H]2C[C@@](C)(OC)[C@@H](OC(=O)NNC(=O)/C=C/c3ccccc3OC)[C@H](C)O2)[C@@H](C)[C@@H](O[C@@H]2O[C@H](C)C[C@H](N(C)C)[C@H]2O)[C@](C)(O)C[C@@H](C)CN(C)[C@H](C)[C@@H](OC(=O)NCc2ccccc2)[C@]1(C)O | 8 µg/mL (≈ 7.27 µM) | 2 µg/mL (≈ 1.82 µM) | 0.25 µg/mL (≈ 0.227 µM) | 0.5 µg/mL (≈ 0.454 µM) | 2 µg/mL (≈ 1.82 µM) | 16 µg/mL (≈ 14.5 µM) | 0.5 µg/mL (≈ 0.454 µM) | 0.5 µg/mL (≈ 0.454 µM) | 32 µg/mL (≈ 29.1 µM)
CC[C@H]1OC(=O)[C@@H](C)[C@H](O[C@H]2C[C@@](C)(OC)[C@@H](OC(=O)NNC(=O)/C=C/c3ccccc3)[C@H](C)O2)[C@@H](C)[C@H](O[C@H]2O[C@@H](C)C[C@@H](N(C)C)[C@@H]2O)[C@@](C)(O)C[C@H](C)CN(C)[C@@H](C)[C@@H]2OC(=O)O[C@@]12C | 4 µg/mL (≈ 4.15 µM) | 8 µg/mL (≈ 8.31 µM) | 0.25 µg/mL (≈ 0.26 µM) | 0.25 µg/mL (≈ 0.26 µM) | 8 µg/mL (≈ 8.31 µM) | 8 µg/mL (≈ 8.31 µM) | 2 µg/mL (≈ 2.08 µM) | 8 µg/mL (≈ 8.31 µM) | 64 µg/mL (≈ 66.4 µM)
CC[C@@H]1OC(=O)[C@H](C)[C@@H](O[C@H]2C[C@@](C)(OC)[C@@H](OC(=O)NNC(=O)/C=C/c3ccccc3OC)[C@H](C)O2)[C@@H](C)[C@@H](O[C@@H]2O[C@H](C)C[C@H](N(C)C)[C@H]2O)[C@](C)(O)C[C@@H](C)CN(C)[C@H](C)[C@@H](OC(=O)NCc2ccc(OC)cc2)[C@]1(C)O | 8 µg/mL (≈ 7.08 µM) | 4 µg/mL (≈ 3.54 µM) | 0.25 µg/mL (≈ 0.221 µM) | 0.25 µg/mL (≈ 0.221 µM) | 4 µg/mL (≈ 3.54 µM) | 4 µg/mL (≈ 3.54 µM) | 0.25 µg/mL (≈ 0.221 µM) | 1 µg/mL (≈ 0.885 µM) | 64 µg/mL (≈ 56.6 µM)
CC[C@@H]1OC(=O)[C@H](C)[C@@H](O[C@H]2C[C@@](C)(OC)[C@@H](OC(=O)NNC(=O)/C=C/c3ccccc3)[C@H](C)O2)[C@@H](C)[C@@H](O[C@@H]2O[C@H](C)C[C@H](N(C)C)[C@H]2O)[C@](C)(O)C[C@@H](C)CN(C)[C@H](C)[C@@H](OC(=O)NCc2ccc(OC)cc2)[C@]1(C)O | 8 µg/mL (≈ 7.27 µM) | 4 µg/mL (≈ 3.64 µM) | 0.25 µg/mL (≈ 0.227 µM) | 0.25 µg/mL (≈ 0.227 µM) | 4 µg/mL (≈ 3.64 µM) | 2 µg/mL (≈ 1.82 µM) | 0.25 µg/mL (≈ 0.227 µM) | 1 µg/mL (≈ 0.909 µM) | 32 µg/mL (≈ 29.1 µM)
CC[C@H]1OC(=O)[C@@H](C)[C@H](O[C@@H]2C[C@](C)(OC)[C@H](OC(=O)NNC(=O)/C=C/c3ccc([N+](=O)[O-])cc3)[C@@H](C)O2)[C@H](C)[C@H](O[C@H]2O[C@@H](C)C[C@@H](N(C)C)[C@@H]2O)[C@@](C)(O)C[C@H](C)CN(C)[C@@H](C)[C@H](OC(=O)NCc2ccccc2)[C@@]1(C)O | 2 µg/mL (≈ 1.79 µM) | 2 µg/mL (≈ 1.79 µM) | 0.5 µg/mL (≈ 0.448 µM) | 0.12 µg/mL (≈ 0.108 µM) | 2 µg/mL (≈ 1.79 µM) | 4 µg/mL (≈ 3.59 µM) | 0.25 µg/mL (≈ 0.224 µM) | 0.5 µg/mL (≈ 0.448 µM) | 16 µg/mL (≈ 14.3 µM)
CC[C@H]1OC(=O)[C@H](C)[C@@H](O[C@H]2C[C@@](C)(OC)[C@@H](O)[C@H](C)O2)[C@H](C)[C@@H](O[C@@H]2O[C@H](C)C[C@H](N(C)C)[C@H]2O)[C@](C)(O)C[C@@H](C)C(=O)[C@H](C)[C@@H](O)[C@]1(C)O [ERYTHROMYCIN] | 256 µg/mL (≈ 349 µM) | 0.12 µg/mL (≈ 0.164 µM) | 0.12 µg/mL (≈ 0.164 µM) | 8 µg/mL (≈ 10.9 µM) | 0.25 µg/mL (≈ 0.341 µM) | > 128 µg/mL | 0.03 µg/mL (≈ 0.0409 µM) | 0.06 µg/mL (≈ 0.0818 µM) | ≥ 128 µg/mL
CC[C@H]1OC(=O)[C@@H](C)[C@H](O[C@@H]2C[C@](C)(OC)[C@H](OC(=O)NNC(=O)/C=C/c3ccc(Br)cc3)[C@@H](C)O2)[C@H](C)[C@H](O[C@H]2O[C@@H](C)C[C@@H](N(C)C)[C@@H]2O)[C@@](C)(O)C[C@H](C)CN(C)[C@@H](C)[C@H](OC(=O)NCc2ccccc2)[C@@]1(C)O | 1 µg/mL (≈ 0.87 µM) | 2 µg/mL (≈ 1.74 µM) | 0.25 µg/mL (≈ 0.218 µM) | 0.12 µg/mL (≈ 0.104 µM) | 2 µg/mL (≈ 1.74 µM) | 1 µg/mL (≈ 0.87 µM) | 0.25 µg/mL (≈ 0.218 µM) | 0.5 µg/mL (≈ 0.435 µM) | 16 µg/mL (≈ 13.9 µM)
CC[C@H]1OC(=O)[C@@H](C)[C@H](O[C@H]2C[C@@](C)(OC)[C@@H](OC(=O)NNC(=O)/C=C/c3ccc(C#N)cc3)[C@H](C)O2)[C@@H](C)[C@H](O[C@H]2O[C@@H](C)C[C@@H](N(C)C)[C@@H]2O)[C@@](C)(O)C[C@H](C)CN(C)[C@@H](C)[C@@H]2OC(=O)O[C@@]12C | 64 µg/mL (≈ 64.8 µM) | 8 µg/mL (≈ 8.1 µM) | 0.5 µg/mL (≈ 0.506 µM) | 2 µg/mL (≈ 2.02 µM) | 8 µg/mL (≈ 8.1 µM) | 64 µg/mL (≈ 64.8 µM) | 16 µg/mL (≈ 16.2 µM) | 4 µg/mL (≈ 4.05 µM) | ≥ 128 µg/mL
CC[C@@H]1OC(=O)[C@H](C)[C@@H](O[C@H]2C[C@@](C)(OC)[C@@H](OC(=O)NNC(=O)/C=C/c3cccs3)[C@H](C)O2)[C@@H](C)[C@@H](O[C@@H]2O[C@H](C)C[C@H](N(C)C)[C@H]2O)[C@](C)(O)C[C@@H](C)CN(C)[C@H](C)[C@@H](OC(=O)NCc2ccccc2)[C@]1(C)O | 4 µg/mL (≈ 3.72 µM) | 4 µg/mL (≈ 3.72 µM) | 0.25 µg/mL (≈ 0.232 µM) | 0.06 µg/mL (≈ 0.0557 µM) | 2 µg/mL (≈ 1.86 µM) | 2 µg/mL (≈ 1.86 µM) | 0.5 µg/mL (≈ 0.465 µM) | 1 µg/mL (≈ 0.929 µM) | 32 µg/mL (≈ 29.7 µM)
CC[C@@H]1OC(=O)[C@H](C)[C@@H](O[C@H]2C[C@@](C)(OC)[C@@H](OC(=O)NNC(=O)/C=C/c3cc(OC)c(OC)c(OC)c3)[C@H](C)O2)[C@@H](C)[C@@H](O[C@@H]2O[C@H](C)C[C@H](N(C)C)[C@H]2O)[C@](C)(O)C[C@@H](C)CN(C)[C@H](C)[C@@H](OC(=O)NCc2ccccc2)[C@]1(C)O | 16 µg/mL (≈ 13.8 µM) | 4 µg/mL (≈ 3.45 µM) | 1 µg/mL (≈ 0.862 µM) | 2 µg/mL (≈ 1.72 µM) | 4 µg/mL (≈ 3.45 µM) | 32 µg/mL (≈ 27.6 µM) | 0.5 µg/mL (≈ 0.431 µM) | 1 µg/mL (≈ 0.862 µM) | 64 µg/mL (≈ 55.2 µM)
